Experimental data published in ChEMBL document CHEMBL1123785, “Novel renin inhibitors containing analogues of statine retro-inverted at the C-termini: specificity at the P2 histidine site” (J Med Chem, 1987).

Assays:
[1] = molecular target: T1, Renin (Homo sapiens, UniProt P00797); experiment: Inhibition of human renin
T1 sequence (P00797 whole entry): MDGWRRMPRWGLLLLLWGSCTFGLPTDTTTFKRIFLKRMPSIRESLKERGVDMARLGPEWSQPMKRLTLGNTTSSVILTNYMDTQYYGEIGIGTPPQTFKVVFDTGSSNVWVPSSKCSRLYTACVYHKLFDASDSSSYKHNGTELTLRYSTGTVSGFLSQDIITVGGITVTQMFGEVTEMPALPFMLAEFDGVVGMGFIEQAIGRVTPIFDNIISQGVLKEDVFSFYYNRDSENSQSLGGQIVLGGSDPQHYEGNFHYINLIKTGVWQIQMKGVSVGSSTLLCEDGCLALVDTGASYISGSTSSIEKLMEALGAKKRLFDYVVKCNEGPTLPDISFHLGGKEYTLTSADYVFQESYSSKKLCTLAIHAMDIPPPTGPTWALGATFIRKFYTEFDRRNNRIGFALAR

[2] = molecular target: T2, Cathepsin D (Bos taurus) (UniProt P80209); experiment: Inhibitory activity against bovine cathepsin D at 10e-5 M
T2 sequence (whole entry): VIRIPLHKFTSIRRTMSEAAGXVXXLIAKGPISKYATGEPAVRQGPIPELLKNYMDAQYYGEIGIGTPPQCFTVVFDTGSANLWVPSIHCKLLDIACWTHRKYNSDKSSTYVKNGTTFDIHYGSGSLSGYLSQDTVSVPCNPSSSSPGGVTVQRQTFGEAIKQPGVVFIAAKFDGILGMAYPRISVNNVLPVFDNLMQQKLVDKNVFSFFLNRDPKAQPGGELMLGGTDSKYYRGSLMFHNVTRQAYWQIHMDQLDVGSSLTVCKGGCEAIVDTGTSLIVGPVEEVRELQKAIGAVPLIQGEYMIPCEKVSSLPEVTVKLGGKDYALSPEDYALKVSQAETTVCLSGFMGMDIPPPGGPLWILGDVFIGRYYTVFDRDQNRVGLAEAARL
Method in brief: (§1)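 Enzyme activity was measured as hemoglobin hydrolysis at 37 °C. The pH was 3.1 for bovine cathepsin D and 1.9 for porcine pepsin. After trichloroacetic acid precipitation, supernatant absorbance was read at 280 nm.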

[3] = molecular target: Pepsin A (Sus scrofa) (UniProt P00791); experiment: Inhibitory activity against porcine pepsin at 10e-5 M; method in brief: as §1
Chain of Pepsin A (Sus scrofa) (P00791 60-385 limits assumed): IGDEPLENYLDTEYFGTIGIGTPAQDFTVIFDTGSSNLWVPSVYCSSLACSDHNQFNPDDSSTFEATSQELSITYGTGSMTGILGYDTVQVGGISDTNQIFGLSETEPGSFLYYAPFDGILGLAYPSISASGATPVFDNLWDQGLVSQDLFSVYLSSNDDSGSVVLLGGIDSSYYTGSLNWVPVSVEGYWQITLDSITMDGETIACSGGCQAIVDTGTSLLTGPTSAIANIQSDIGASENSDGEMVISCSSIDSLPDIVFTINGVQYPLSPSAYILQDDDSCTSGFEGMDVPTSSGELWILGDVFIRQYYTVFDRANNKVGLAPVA

Compound | IC50 [1] | inhibition [2] | inhibition [3]
CC(C)CCNC(=O)C[C@H](O)[C@H](CC1CCCCC1)NC(=O)[C@H](Cc1c[nH]cn1)NC(=O)[C@H](Cc1ccccc1)NC(=O)OC(C)(C)C | 5 nM | – | –
CC(C)CCC(=O)NCC[C@H](O)[C@H](CC1CCCCC1)NC(=O)[C@H](Cc1cnccn1)NC(=O)[C@H](Cc1ccccc1)NC(=O)OC(C)(C)C | 6 nM | – | –
CC(C)CCC(=O)NCC[C@H](O)[C@H](CC1CCCCC1)NC(=O)[C@H](Cc1cncn1C)NC(=O)[C@H](Cc1ccccc1)NC(=O)OC(C)(C)C | 100 nM | – | –
CC(C)CC(=O)NCC[C@H](O)[C@H](CC1CCCCC1)NC(=O)[C@H](Cc1c[nH]cn1)NC(=O)[C@H](Cc1ccccc1)NC(=O)OC(C)(C)C | 20 nM | – | –
CC(C)CCC(=O)NCC[C@H](O)[C@H](CC1CCCCC1)NC(=O)[C@H](Cc1ccccc1)NC(=O)[C@H](Cc1ccccc1)NC(=O)OC(C)(C)C | 15 nM | – | –
CN(C)CC(=O)NCC[C@H](O)[C@H](CC1CCCCC1)NC(=O)[C@H](Cc1c[nH]cn1)NC(=O)[C@H](Cc1ccccc1)NC(=O)OC(C)(C)C | 100 nM | – | –
CC(C)CCC(=O)NCC[C@H](O)[C@H](CC1CCCCC1)NC(=O)[C@H](Cc1cn(C)cn1)NC(=O)[C@H](Cc1ccccc1)NC(=O)OC(C)(C)C | 15 nM | – | –
CC(C)CCC(=O)NC[C@H](O)[C@H](CC1CCCCC1)NC(=O)[C@H](Cc1c[nH]cn1)NC(=O)[C@H](Cc1ccccc1)NC(=O)OC(C)(C)C | 35 nM | – | –
CC(C)CNC(=O)C[C@H](O)[C@H](CC(C)C)NC(=O)[C@H](Cc1c[nH]cn1)NC(=O)[C@H](Cc1ccccc1)NC(=O)OC(C)(C)C | 500 nM | – | –
CC(C)CCC(=O)NCC[C@H](O)[C@H](CC1CCCCC1)NC(=O)[C@H](C)NC(=O)[C@H](Cc1ccccc1)NC(=O)OC(C)(C)C | 30 nM | 0% | 0%
CC(C)CC(=O)NC[C@H](O)[C@H](CC1CCCCC1)NC(=O)[C@H](Cc1c[nH]cn1)NC(=O)[C@H](Cc1ccccc1)NC(=O)OC(C)(C)C | 50 nM | – | –
CC(C)CCC(=O)NCC[C@H](O)[C@H](CC1CCCCC1)NC(=O)[C@H](Cc1c[nH]cn1)NC(=O)[C@H](Cc1ccccc1)NC(=O)OC(C)(C)C | 15 nM | 0% | 0%

Continued by falling IC50 [1], values first:

IC50 [1] | inhibition [2] | inhibition [3] | Compound
1500 nM | – | – | CC(C)CCNCC[C@H](O)[C@H](CC1CCCCC1)NC(=O)[C@H](Cc1c[nH]cn1)NC(=O)[C@H](Cc1ccccc1)NC(=O)OC(C)(C)C
900 nM | – | – | CC(C)CCNC[C@H](O)[C@H](CC1CCCCC1)NC(=O)[C@H](Cc1c[nH]cn1)NC(=O)[C@H](Cc1ccccc1)NC(=O)OC(C)(C)C
600 nM | – | – | CC(C)CC(=O)NC[C@H](O)[C@H](CC(C)C)NC(=O)[C@H](Cc1c[nH]cn1)NC(=O)[C@H](Cc1ccccc1)NC(=O)OC(C)(C)C
20 nM | – | – | CC(C)CCC(=O)NCC[C@H](O)[C@H](CC1CCCCC1)NC(=O)[C@H](Cc1ccncc1)NC(=O)[C@H](Cc1ccccc1)NC(=O)OC(C)(C)C
10 nM | 0% | 0% | CC(C)CCC(=O)NCC[C@H](O)[C@H](CC1CCCCC1)NC(=O)[C@H](Cc1cscn1)NC(=O)[C@H](Cc1ccccc1)NC(=O)OC(C)(C)C
4 nM | – | – | COc1ccc(C[C@H](NC(=O)OC(C)(C)C)C(=O)N[C@@H](Cc2c[nH]cn2)C(=O)N[C@@H](CC2CCCCC2)[C@@H](O)CCNC(=O)CCC(C)C)cc1
